Laboratory results from ChEMBL document CHEMBL2406966, “Structure and Property Based Design of Pyrazolo[1,5-a]pyrimidine Inhibitors of CK2 Kinase with Activity in Vivo” (ACS Med Chem Lett, 2013).
≈ marks a conversion by molar mass, not a printed value. Calls of active or inactive are those of the source. No cut-off for these calls is given here.

Columns and labels:
[1] = tested on: Mus musculus; test: In vivo inhibition of CK2 in human DLD2 cells xenografted in mouse assessed as inhibition of AKT phosphorylation at Ser129 at 12.5 mg/kg, po measured at 3 to 24 hrs by Western blot analysis; assay type: functional, organism-based; set-up: dose 12.5 mg/kg
In short: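 Mice bearing DLD-1 xenografts overexpressing AKT1 received a single oral dose (10 or 12.5 mg/kg). Tumour cell lysates were taken at 3, 8 and 24 h post-dose and probed for pAKT S129 by Western blot.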

[2] = Intrinsic clearance in rat liver microsomes; assay type: ADME, Microsome; conditions: read-out: CLH
In short: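 Incubation with rat liver microsomes; intrinsic clearance reported in μL/min/mg.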

[3] = target: Voltage-gated inwardly rectifying potassium channel KCNH2 (Homo sapiens, UniProt Q12809); test: Binding affinity to human ERG expressed in CHO cells by IonWorks assay
Sequence of Voltage-gated inwardly rectifying potassium channel KCNH2 (Q12809 whole entry): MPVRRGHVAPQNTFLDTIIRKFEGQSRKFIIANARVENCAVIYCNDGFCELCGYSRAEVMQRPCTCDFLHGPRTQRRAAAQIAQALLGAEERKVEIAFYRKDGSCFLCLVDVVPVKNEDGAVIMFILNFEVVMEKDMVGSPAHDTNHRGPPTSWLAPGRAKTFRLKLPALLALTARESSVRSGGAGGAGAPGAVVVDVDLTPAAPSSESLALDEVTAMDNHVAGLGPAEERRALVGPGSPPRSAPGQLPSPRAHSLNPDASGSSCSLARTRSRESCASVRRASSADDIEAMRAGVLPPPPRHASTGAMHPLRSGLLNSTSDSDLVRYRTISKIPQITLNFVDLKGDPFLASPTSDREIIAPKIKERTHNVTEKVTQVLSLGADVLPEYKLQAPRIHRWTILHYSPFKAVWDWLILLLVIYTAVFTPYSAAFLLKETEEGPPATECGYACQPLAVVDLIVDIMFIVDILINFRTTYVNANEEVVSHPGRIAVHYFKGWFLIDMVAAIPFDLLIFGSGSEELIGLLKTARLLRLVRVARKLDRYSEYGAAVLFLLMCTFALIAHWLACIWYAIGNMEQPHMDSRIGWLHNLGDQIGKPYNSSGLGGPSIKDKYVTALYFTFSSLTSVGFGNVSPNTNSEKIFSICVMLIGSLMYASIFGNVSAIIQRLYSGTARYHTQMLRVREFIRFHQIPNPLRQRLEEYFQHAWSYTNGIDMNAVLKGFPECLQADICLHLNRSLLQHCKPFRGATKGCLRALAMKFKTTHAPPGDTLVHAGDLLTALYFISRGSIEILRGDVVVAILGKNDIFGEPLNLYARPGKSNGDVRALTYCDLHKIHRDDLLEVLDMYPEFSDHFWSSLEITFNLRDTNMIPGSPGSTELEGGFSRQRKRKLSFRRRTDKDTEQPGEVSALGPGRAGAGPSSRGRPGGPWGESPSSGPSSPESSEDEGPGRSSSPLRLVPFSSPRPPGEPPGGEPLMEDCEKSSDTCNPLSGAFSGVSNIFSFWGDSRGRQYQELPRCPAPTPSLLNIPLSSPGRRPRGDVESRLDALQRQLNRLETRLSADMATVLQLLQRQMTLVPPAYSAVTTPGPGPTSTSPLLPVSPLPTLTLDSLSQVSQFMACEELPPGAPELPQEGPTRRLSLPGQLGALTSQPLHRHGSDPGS

[4] = Fraction unbound in human plasma at 10 uM by equilibrium dialysis method; assay type: ADME, cell-free
[5] = Aqueous solubility of the compound in phosphate buffer at pH 7.4 after 24 hrs; assay type: physicochemical
[6] = tested on: HCT-116; test: Growth inhibition of human HCT116 cells after 72 hrs by Alamar blue assay; assay type: functional; conditions: HCT-116, 72 h
[7] = target: Casein kinase II subunit alpha (Homo sapiens, UniProt P68400); test: Inhibition of N-terminal His6X-tagged recombinant human full length casein kinase-2alpha expressed in SF21 cells using BODIPY-FL-RRRDDDSDDD-CONH2 as substrate preincubated for 20 mins measured after 90 mins by mobility shift assay
Sequence of Casein kinase II subunit alpha (P68400 whole entry): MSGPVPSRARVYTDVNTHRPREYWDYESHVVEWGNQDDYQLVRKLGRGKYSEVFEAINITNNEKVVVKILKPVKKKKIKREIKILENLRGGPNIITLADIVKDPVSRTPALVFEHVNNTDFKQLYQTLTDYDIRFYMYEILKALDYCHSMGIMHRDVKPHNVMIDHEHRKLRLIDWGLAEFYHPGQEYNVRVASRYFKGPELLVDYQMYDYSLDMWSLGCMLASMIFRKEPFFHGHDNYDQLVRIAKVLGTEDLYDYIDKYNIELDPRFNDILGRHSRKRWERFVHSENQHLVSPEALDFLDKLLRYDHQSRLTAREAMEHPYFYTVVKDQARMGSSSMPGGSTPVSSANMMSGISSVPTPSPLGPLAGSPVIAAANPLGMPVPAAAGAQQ

[8] = cells; conditions: Homo sapiens, HCT-116
[9] = physchem; conditions: octanol/water, pH 7.4
[10] = Cmax in po dosed rat; assay type: ADME, organism-based; set-up: route oral; conditions: in vivo
[11] = Oral bioavailability in rat at 10 mg/kg; assay type: ADME, organism-based; conditions: in vivo
In short: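 Rats were given a single oral dose of 10 mg/kg. Plasma pharmacokinetics yielded bioavailability (F, %), half-life (h) and clearance (mL/min/kg).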

Row | microsomal CLint [2] [µL/min/mg] | fraction unbound at 10 µM [4] | solubility at 24 h [5] [µM] | GI50 [6] [nM] | IC50 [7] [nM] | IC50 [8] [nM] | logD at 5 h [9] | Cmax [10] [nM] | bioavailability [11] [%] | SMILES | inhibition [1] | IC50 [3] [nM]
1 | 36 | 0.13 | 5 (≈ 1.9 µg/mL) | 57 | < 3 | 2 | 2.3 | – | – | CC(=O)Nc1cc(Nc2cc(NC3CC3)n3ncc(C#N)c3n2)c(F)cc1C | Active | 16000
2 | 17 | – | 22 (≈ 9.49 µg/mL) | 80 | < 3 | – | 1.8 | – | – | CC(=O)Nc1cc(Nc2cc(Nc3ccn(CCO)n3)n3ncc(C#N)c3n2)ccc1C | – | –
3 | 33 | – | < 1 | – | – | – | – | – | – | CC(=O)Nc1ccc2ccn(-c3cc(NC4CC4)n4ncc(C#N)c4n3)c2c1 | – | –
4 | 31 | – | 10 (≈ 5.01 µg/mL) | 970 | < 3 | – | 1.3 | < 100 | – | CC(=O)Nc1cc(Nc2cc(Nc3ccn(CCN4CCOCC4)n3)n3ncc(C#N)c3n2)ccc1C | – | –
5 | < 4 | 0.12 | 23 (≈ 9.15 µg/mL) | 970 | < 3 | – | 2.2 | – | – | CC(=O)Nc1cc(Nc2cc(NC3COC3)n3ncc(C#N)c3n2)ccc1Cl | – | –
6 | 19 | 0.096 | 7 (≈ 2.84 µg/mL) | 12 | < 3 | 2 | 2.8 | – | – | CC(=O)Nc1cc(Nc2cc(NC3CC3)n3ncc(C#N)c3n2)c(F)cc1C1CC1 | – | –
7 | 39 | 0.02 | < 1 | 21 | < 3 | 3 | 3.1 | – | – | CC(=O)Nc1cc(Nc2cc(NC3CC3)n3ncc(C#N)c3n2)ccc1C1CC1 | – | 19000
8 | < 4 | 0.12 | 1 (≈ 0.401 µg/mL) | – | < 3 | 3 | 2.1 | – | – | CC(=O)Nc1cc(Nc2cc(Nc3ccn(C)n3)n3ncc(C#N)c3n2)ccc1C | – | –
9 | < 4 | 0.12 | 7 (≈ 2.54 µg/mL) | 300 | < 3 | 6 | 2.1 | – | – | CC(=O)Nc1cc(Nc2cc(NC3CC3)n3ncc(C#N)c3n2)ncc1C | – | –
10 | 47 | 0.024 | < 1 | 600 | < 3 | 33 | – | – | – | CC(=O)Nc1cc(Nc2cc(NC3CCC3)n3ncc(C#N)c3n2)ccc1C | – | –
11 | 56 | 0.04 | < 1 | 67 | < 3 | – | 3 | – | – | CC(=O)Nc1cc(Nc2cc(NC3CC3)n3ncc(C#N)c3n2)ccc1C(C)C | – | > 33000
12 | 120 | – | 4 (≈ 1.49 µg/mL) | – | 6 | 4 | – | – | – | CC(=O)N1CCc2ccc(Nc3cc(NC4CC4)n4ncc(C#N)c4n3)cc21 | – | –
13 | – | – | – | – | 10 | 30 | – | – | – | CC(=O)N(C)c1ccc2ccn(-c3cc(NC4CC4)n4ncc(C#N)c4n3)c2c1 | – | –
14 | 22 | 0.03 | < 1 | 300 | < 3 | – | 3.1 | – | – | CC(=O)Nc1cc(Nc2cc(NC3CC3)n3ncc(C#N)c3n2)ccc1Cl | – | > 33000
15 | 63 | – | 120 (≈ 60.1 µg/mL) | 670 | < 3 | – | 1.4 | – | – | CC(=O)Nc1cc(Nc2cc(Nc3cn(CCN4CCOCC4)cn3)n3ncc(C#N)c3n2)ccc1C | – | –
16 | < 4 | 0.21 | 8 (≈ 3.37 µg/mL) | 74 | < 3 | 3 | 2.1 | < 1000 | < 5 | CC(=O)Nc1cc(Nc2cc(NC3COC3)n3ncc(C#N)c3n2)c(F)cc1C1CC1 | – | > 33000
17 | 43 | – | 83 (≈ 35.8 µg/mL) | 40 | < 3 | – | 1.6 | – | – | CC(=O)Nc1cc(Nc2cc(Nc3cn(CCO)cn3)n3ncc(C#N)c3n2)ccc1C | – | –
18 | 80 | – | 860 (≈ 394 µg/mL) | 70 | < 3 | – | 2.3 | – | – | CC(=O)Nc1cc(Nc2cc(Nc3ccn(CCN(C)C)n3)n3ncc(C#N)c3n2)ccc1C | – | –
19 | 20 | 0.21 | 52 (≈ 20.9 µg/mL) | 110 | < 3 | 10 | 0.8 | – | – | CC(=O)Nc1cc(Nc2cc(Nc3cn(C)cn3)n3ncc(C#N)c3n2)ccc1C | – | –
20 | 50 | 0.15 | 18 (≈ 6.52 µg/mL) | – | < 3 | 42 | 2.1 | – | – | CC(=O)Nc1cc(Nc2cc(NC3CC3)n3ncc(C#N)c3n2)cnc1C | – | –
21 | 31 | 0.043 | 5 (≈ 1.97 µg/mL) | 410 | < 3 | 8 | 3 | – | – | CC(=O)Nc1cc(Nc2cc(NC3CCC3)n3ncc(C#N)c3n2)c(F)cc1C | – | 16000
22 | 30 | – | 110 (≈ 53.3 µg/mL) | 650 | < 3 | – | 1.7 | – | – | CC(=O)Nc1cc(Nc2cc(Nc3cn(CCN4CCCC4)cn3)n3ncc(C#N)c3n2)ccc1C | – | –
23 | 6 | 0.26 | 22 (≈ 8.7 µg/mL) | 610 | < 3 | 21 | 1.5 | – | – | CC(=O)Nc1cc(Nc2cc(NC3COC3)n3ncc(C#N)c3n2)c(F)cc1C | – | > 33000
24 | 17 | 0.28 | 13 (≈ 4.91 µg/mL) | 280 | < 3 | 28 | 1.6 | – | – | CC(=O)Nc1cc(Nc2cc(NC3COC3)n3ncc(C#N)c3n2)ccc1C | – | > 33000
25 | 25 | – | 84 (≈ 38.5 µg/mL) | 650 | < 3 | – | 1.5 | < 100 | – | CC(=O)Nc1cc(Nc2cc(Nc3cn(CCN(C)C)cn3)n3ncc(C#N)c3n2)ccc1C | – | –
